Data as given in the array DNA melting data of Ke et al. (doi:10.1101/2024.01.08.574731).

Tests used:
[1] = folding enthalpy; higher = less favourable; fluorescence melt of hairpins on a sequencing array, two-state fit; conditions: sodium 0.088 M
In short: (§1)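 Hairpins were imaged by Cy3 fluorescence on a sequenced MiSeq flow cell with annealed Cy3 and quencher oligos, in 50 mM Na-HEPES pH 8.0, 25 mM NaCl, in 2.5 °C steps up to 60 °C. Bootstrapped two-state fits of normalised signals gave melting temperature and folding enthalpy. Four replicates were combined by inverse variance, and fitted temperatures were raised by 9.35 °C to match UV melts.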

[2] = melting temperature; fluorescence melt of hairpins on a sequencing array, two-state fit, raised by 9.35 °C to match UV melts; conditions: sodium 0.088 M
In short: as §1

Row | Sequence | folding enthalpy [1] [kcal/mol] | Tm [2] [°C]
1 | GCGATCGAAAGATTCGC ((((((....))).))) | -45.1 | 53.5
2 | GCGGATCGCCGC ((((....)))) | -19.9 | 55.6
3 | GCCCCCGGAAACGGGGAC (.(((((....))))).) | -11.4 | 53.2
4 | GCATCCGAAAGGAGATGC ((((((....)))..))) | -33.6 | 50.1
5 | GTTCACTCGAAAGAGAAC (((..(((....)))))) | -9.99 | 27.8
6 | GTGTACGGAAACGTATGC (..((((....))))..) | -26.7 | 39.5
7 | GGAACCGGAAACGGTCCC ((.((((....)))).)) | -19.7 | 52.9
8 | GATCACACGAGTGATC ((((((....)))))) | -43.6 | 56.4
9 | GTTTCCGAAAGGAAGAAC ((((((....)))..))) | -11.1 | 30.9
10 | GAACGCGAAAGCGGCTTC ((((((....)))..))) | -14.9 | 53.3
11 | GCGGGAGCCGC ((((...)))) | -9.67 | 54.9
12 | GTGTCCGAAAGGACCAC ((((((....))).))) | -10.2 | 48.5
13 | GCGGGGCGAAAGCTACGC (((..((....))..))) | -27.3 | 68.6
14 | GGAATCCCGAAAGGGTCC (((..(((....)))))) | -13.2 | 33
15 | CGCACGGAAACGTGAGCG ((((((....)))..))) | -14.8 | 50.5
16 | GCGTGAACGAAAGTTCGC (((..(((....)))))) | -15.3 | 48.6
17 | GATCTTTAACAAGATC ((((((....)))))) | -32.6 | 38.1
18 | GATCCTCCGTAGGATC ((((((....)))))) | -20.4 | 48.5
19 | GATACCGAAAGGTGAATC ((((((....)))..))) | -12.6 | 27.2
20 | GTTCACGGAAACGTGGAC ((.((((....)))).)) | -29.2 | 52.8
21 | GCAGGTGGAAACACTTGC (((.(((....))).))) | -35.2 | 51.5
22 | GTGACTCGAAAGAGGCAC (((.(((....))).))) | -34.4 | 67.9
23 | GGTACAGAAATGTACC ((((((....)))))) | -38 | 53

Row | Sequence | folding enthalpy [1] [kcal/mol] | Tm [2] [°C]
24 | GACGTCGCGAAAGCGGTC (((..(((....)))))) | -11.5 | 39.3
25 | GATCAGAGGCTGATC ((((((...)))))) | -32.9 | 48.7
26 | GCACGGCGAAAGCAGCGC ((.(.((....)).).)) | -21.1 | 57.2
27 | GGGGGGGGAAACCTCCCC ((((.((....)).)))) | -34 | 59.9
28 | GGGGGATCGAAAGATCCC (((..(((....)))))) | -8.42 | 59.9
29 | GTCACGGGAAACCGCGAC (((.(((....))).))) | -30.4 | 50.8
30 | GGGTTAGAAATAACCC ((((((....)))))) | -36.4 | 53.1
31 | GCCCTCGGAAACGAGGAC (.(((((....))))).) | -13.4 | 50.3
32 | GGCACCGCGAAAGCGGCC (((..(((....)))))) | -8.53 | 40
33 | GACAGGCGAAAGCCCGTC (((.(((....))).))) | -22.3 | 52.9
34 | GGTAGCGAAAGCTGAACC ((((((....)))..))) | -17.6 | 38.2
35 | GGATACGGAAACGTATTC (.(((((....))))).) | -24.8 | 45.2
36 | GCGAACCGAAAGGTCCGC (((.(((....))).))) | -44.5 | 62.8
37 | GCCCATGGAAACATAGGC (((.(((....))).))) | -28.1 | 38.3
38 | GTTGGTGGAAACACTGAC ((..(((....)))..)) | -15.9 | 34.8
39 | GCCATCGGAAACGACGGC (((.(((....))).))) | -35.5 | 52.1
40 | GATCTAATGGTAGATC ((((((....)))))) | -27 | 35.4
41 | GTCTGCGAAAGCACAGAC ((((((....)))..))) | -18.6 | 46.3
42 | GATCAGGTAACTGATC ((((((....)))))) | -39.9 | 57.1
43 | GCATTCGAAAGAATTTGC ((((((....)))..))) | -16.9 | 30.2
44 | GGCCATCGAAAGATGCC (((.(((....)))))) | -19.8 | 54.9
45 | GCGACCGGAAACGGCCAC (.(.(((....))).).) | -14.4 | 32.5
46 | GCGGATGGAAACATTCGC (((.(((....))).))) | -43.5 | 55.1
